Experimental data as given in ChEMBL document CHEMBL3608272, “Design, synthesis and anticancer properties of novel oxa/azaspiro[4,5]trienones as potent apoptosis inducers through mitochondrial disruption” (2015).

Legend:
Type in all cases: functional
HepG2 = assay: Anti-proliferative activity against human HepG2 cells incubated for 48 hrs by SRB assay; conditions: HepG2, 48 h
Outline: (§1)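 SRB assay. Cells in DMEM with 10% FBS were seeded and grown 24 h at 37 °C in CO2. Compounds were diluted from a 10 mM DMSO stock to 1, 5 and 10 µM, with DMSO at most 0.1%, and exposed 48 h. Cells were fixed with 10% TCA for 60 min at 4 °C and stained 20 min at room temperature with 0.4% SRB in 1% acetic acid. Dye was eluted with 10 mM trizma base and absorbance read at 540 nm. Run in triplicate; GI50 given as mean ± SD of three determinations.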

DU-145 = assay: Anti-proliferative activity against human DU145 cells incubated for 48 hrs by SRB assay; conditions: DU-145, 48 h; outline: as §1
MCF7 = assay: Anti-proliferative activity against human MCF7 cells incubated for 48 hrs by SRB assay; conditions: MCF7, 48 h; outline: as §1
A549 = assay: Anti-proliferative activity against human A549 cells incubated for 48 hrs by SRB assay; conditions: A549, 48 h

| Compound | GI50 (HepG2) | GI50 (DU-145) | GI50 (MCF7) | GI50 (A549) |
| --- | --- | --- | --- | --- |
| CN1C(=O)C(c2cccc(Cl)c2Cl)=C(c2ccccc2)C12C=CC(=O)C=C2 | 10.5 µM | 14 µM | 9.9 µM | 27.6 µM |
| COc1ccc(C2=C(c3ccccc3)C3(C=CC(=O)C=C3)N(C)C2=O)c(OC)c1 | 69.1 µM | 62.7 µM | 71.7 µM | 101 µM |
| O=C1C=CC2(C=C1)OC(=O)C(c1ccc(CO)cc1)=C2c1ccccc1 | 3.3 µM | 2.4 µM | 1.7 µM | 8.1 µM |
| CN1C(=O)C(c2ccccc2)=C(c2ccccc2)C12C=CC(=O)C=C2 | 9.2 µM | 15.5 µM | 8.2 µM | 22.5 µM |
| CSc1ccc(C2=C(c3ccccc3)C3(C=CC(=O)C=C3)N(C)C2=O)cc1 | 18.7 µM | 26.4 µM | 15.8 µM | 50.4 µM |
| CN1C(=O)C(c2ccc(C#N)cc2)=C(c2ccccc2)C12C=CC(=O)C=C2 | 16.6 µM | 11.6 µM | 13.6 µM | 25.4 µM |
| COc1cccc2c1C(=O)c1c(O)c3c(c(O)c1C2=O)C[C@@](O)(C(=O)CO)C[C@@H]3O[C@H]1C[C@H](N)[C@H](O)[C@H](C)O1 [DOXORUBICIN] | 1.4 µM | 0.95 µM | 1.6 µM | 1.9 µM |
| O=C1C=CC2(C=C1)OC(=O)C(c1ccc(O)cc1)=C2c1ccccc1 | 3.5 µM | 2.7 µM | 3.4 µM | 6.2 µM |
| O=Cc1ccc(C2=C(c3ccccc3)C3(C=CC(=O)C=C3)OC2=O)s1 | 2.6 µM | 4 µM | 3.4 µM | 4.6 µM |
| COC(=O)/C=C/C1=C(c2ccccc2)C2(C=CC(=O)C=C2)OC1=O | 6.3 µM | 4.3 µM | 1.2 µM | 7.8 µM |
| COc1ccc(C2=C(c3ccccc3)C3(C=CC(=O)C=C3)OC2=O)cc1 | 3.4 µM | 4.1 µM | 1.8 µM | 7.3 µM |
| CN1C(=O)C(c2ccc(C=O)cc2)=C(c2ccccc2)C12C=CC(=O)C=C2 | 12.7 µM | 18.2 µM | 11.1 µM | 36.2 µM |
